ChEMBL document CHEMBL2331251, “Synthesis and biological evaluation of nucleoside analogues than contain silatrane on the basis of the structure of acyclovir (ACV) as novel inhibitors of hepatitis B virus (HBV)” (Bioorg Med Chem Lett, 2013)
pIC50: −log10 of the molar value. Active and inactive are the calls of the source. No cut-off for these calls is given here.

Tests used:
[1] = Cytotoxicity against human HepG2.2.15 cells assessed as reduction in number of viable cells after 3 days by MTT assay; assay type: cell-based, HepG2 2.2.15
How it was run: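 Confluent HepG2.2.15 cultures were exposed to test compounds for 3 days, with six cultures for each of two dilutions. MTT (5 g/l) was added 4 h before the end, cells were dissolved in DMSO, and OD was read at 570 nm. CC50 (50% reduction in viable cells or OD) was calculated by the Berkson logit method. Mean ± SD of three independent experiments.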

Hepatitis B virus [2] = test: Antiviral activity against Hepatitis B virus transfected in human HepG2.2.15 cells assessed as inhibition of HBeAg secretion after 6 days by ELISA; assay type: functional, organism-based; conditions: HepG2 2.2.15, 144 h
How it was run: (§1)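 HepG2.2.15 cells in DMEM with 10% FBS at 37 °C, 5% CO2, seeded at about 5 × 10⁵/well. After 24 h, compound was added at a range of concentrations, and media were replaced every 2 days for 6 days. Media were spun at 5000 rpm for 10 min, and secreted HBsAg and HBeAg were measured by ELISA. IC50 is the mean ± SD of three independent experiments.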

Hepatitis B virus [3] = test: Antiviral activity against Hepatitis B virus transfected in human HepG2.2.15 cells assessed as inhibition of HBsAg secretion after 6 days by ELISA; assay type: functional, organism-based; conditions: HepG2 2.2.15, 144 h; how it was run: as §1
Mus musculus [4] = test: Immunoregulatory activity in Hepatitis B virus infected transgenic mouse assessed as increase in CD4+/CD8+ population in peripheral blood at 100 mg/kg qd for 1 month by flow cytometry (reference value: 0.9 +/-0.2%); assay type: functional
Mus musculus [5] = test: Immunoregulatory activity in Hepatitis B virus infected transgenic mouse assessed as increase in CD8+ population in peripheral blood at 100 mg/kg qd for 1 month by flow cytometry (reference value: 14.1 +/-1.4%); assay type: functional
Mus musculus [6] = test: Immunoregulatory activity in Hepatitis B virus infected transgenic mouse assessed as increase in CD4+ population in peripheral blood at 100 mg/kg qd for 1 month by flow cytometry (reference value: 13.6 +/-2.7%); assay type: functional
Mus musculus [7] = test: Immunoregulatory activity in Hepatitis B virus infected transgenic mouse assessed as increase in CD3+ population in peripheral blood at 100 mg/kg qd for 1 month by flow cytometry (reference value: 30.1 +/-2.9%); assay type: functional
Mus musculus [8] = test: Immunoregulatory activity in Hepatitis B virus infected transgenic mouse assessed as increase in cytokine IL-2 level in serum at 100 mg/kg qd for 1 month by ELISA; assay type: functional, organism-based; design: dose 100 mg/kg
How it was run: (§2)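 Serum IFN-γ and IL-2 were measured by ELISA in HBV transgenic mice (10 per group) after 100 mg/kg once daily for one month in 0.1% DMSO, with sera collected at day 30. Mean ± SD of 10 mice.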

Mus musculus [9] = test: Immunoregulatory activity in Hepatitis B virus infected transgenic mouse assessed as increase in cytokine IFN gamma level in serum at 100 mg/kg qd for 1 month by ELISA; assay type: functional, organism-based; design: dose 100 mg/kg; how it was run: as §2
Hepatitis B virus [10] = test: Antiviral activity against Hepatitis B virus infected in transgenic mouse assessed as decrease in serum HBeAg level at 100 mg/kg qd for 1 month by ELISA; assay type: functional, organism-based; design: dose 100 mg/kg
How it was run: (§3)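 HBV transgenic mice (C57BL/6 background, 3.2 Kb HBV DNA, backcrossed to C57BL/6J), 8 weeks old, equal numbers of each sex, matched for serum HBsAg. Ten per group. Dosed 100 mg/kg once daily for one month in 0.1% DMSO. Groups included saline and 0.1% DMSO. Sera were taken at day 30, and HBsAg and HBeAg were measured by ELISA kit. Mean ± SD of 10 mice.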

Hepatitis B virus [11] = test: Antiviral activity against Hepatitis B virus infected in transgenic mouse assessed as decrease in serum HBsAg level at 100 mg/kg qd for 1 month by ELISA; assay type: functional, organism-based; design: dose 100 mg/kg; how it was run: as §3
Mus musculus [12] = test: Immunoregulatory activity in Hepatitis B virus infected transgenic mouse assessed as increase in cytokine IL-2 mRNA level in liver at 100 mg/kg qd for 1 month by qPCR analysis; assay type: functional, organism-based; design: dose 100 mg/kg
How it was run: (§4)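 Liver IFN-γ and IL-2 mRNA were measured by qPCR with mouse-specific primers, normalized to GAPDH, 40 cycles, in duplicate. HBV transgenic mice (10 per group) had been dosed at 100 mg/kg once daily for one month in 0.1% DMSO, and livers were taken at day 30. Mean ± SD of 10 mice.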

Mus musculus [13] = test: Immunoregulatory activity in Hepatitis B virus infected transgenic mouse assessed as increase in cytokine IFN gamma mRNA level in liver at 100 mg/kg qd for 1 month by qPCR analysis; assay type: functional, organism-based; design: dose 100 mg/kg; how it was run: as §4
Hepatitis B virus [14] = test: Antiviral activity against Hepatitis B virus infected in transgenic mouse assessed as decrease in viral DNA level in liver at 100 mg/kg qd for 1 month by qPCR analysis; assay type: functional, organism-based; design: dose 100 mg/kg
How it was run: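 HBV transgenic mice, 8 weeks old, sex- and HBsAg-matched, 10 per group. Given 100 mg/kg daily for one month, solubilized with 0.1% DMSO. Livers were harvested after 30 days. HBV DNA was extracted and quantified by qPCR with a commercial HBV DNA kit, 40 cycles, normalized to GAPDH, run in duplicate. Mean ± SD of 10 mice.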

Structure (SMILES) | pIC50 (Hepatitis B virus [2]) | pIC50 (Hepatitis B virus [3]) | CC50 at 72 h [1] | Activity (Mus musculus [4]) | Activity (Mus musculus [5]) | Activity (Mus musculus [6]) | Activity (Mus musculus [7]) | Activity (Mus musculus [8]) | Activity (Mus musculus [9]) | inhibition (Hepatitis B virus [10]) | inhibition (Hepatitis B virus [11]) | Activity (Mus musculus [12]) | Activity (Mus musculus [13]) | inhibition (Hepatitis B virus [14])
CC1CN2CC(C)O[Si](CCCNC(=O)CCCC(=O)OCCOCn3cnc4c(=O)[nH]c(N)nc43)(OC[C@@H]2C)O1 (stereo partly specified) | 3.31 | 3.85 | 732 µM | – | – | – | – | – | – | – | – | – | – | –
Nc1ccn([C@@H]2CS[C@H](CO)O2)c(=O)n1 [LAMIVUDINE] | < 3.00 | 3.39 | > 1000 µM | 1.2% | 16.7% | 19.3% | 34.1% | Active | Active | – | – | Active | Active | Active
Nc1nc2c(ncn2COCCO)c(=O)[nH]1 [ACYCLOVIR] | < 3.00 | < 3.00 | 630 µM | 1.2% | 15.1% | 18.7% | 31.2% | Active | Active | – | – | Active | Active | –

Stronger by pIC50 (Hepatitis B virus [2]), values ahead:

pIC50 (Hepatitis B virus [2]) | pIC50 (Hepatitis B virus [3]) | Structure (SMILES) | CC50 at 72 h [1] | Activity (Mus musculus [4]) | Activity (Mus musculus [5]) | Activity (Mus musculus [6]) | Activity (Mus musculus [7]) | Activity (Mus musculus [8]) | Activity (Mus musculus [9]) | inhibition (Hepatitis B virus [10]) | inhibition (Hepatitis B virus [11]) | Activity (Mus musculus [12]) | Activity (Mus musculus [13]) | inhibition (Hepatitis B virus [14])
3.90 | 4.10 | Nc1nc2c(ncn2COCCOC(=O)CCC(=O)NCCC[Si]23OCCN(CCO2)CCO3)c(=O)[nH]1 | 485 µM | – | – | – | – | – | – | – | – | – | – | –
4.05 | 4.46 | CC1CN2CC(C)O[Si](CCCNC(=O)CCC(=O)OCCOCn3cnc4c(=O)[nH]c(N)nc43)(O1)O[C@@H](C)C2 (stereo partly specified) | 467 µM | 1.6% | 20.6% | 33% | 48.3% | Active | Active | Active | Active | Active | Active | Active
3.80 | 4.04 | Nc1nc2c(ncn2COCCOC(=O)CCCC(=O)NCCC[Si]23OCCN(CCO2)CCO3)c(=O)[nH]1 | 570 µM | – | – | – | – | – | – | – | – | – | – | –
